The values that follow come from PubChem BioAssay.

Activity calls are given as the source filed them.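 How the source made its calls, unless noted: active means potentiation averaged over duplicate wells exceeding buffer-only control mean by more than 3 SD; inactive means the rest.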

Assay [1] in a line: nonspecific flux increase, KCNQ1-free cells – parental CHO cells, counter-screen for KCNQ1 potentiator project (AID 493006;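 active means duplicate-averaged activation above buffer control mean plus 5 SD of those controls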;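 on activation: fluorescence ratio of max minus min over baseline after K+ and Tl+ depolarization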). Conditions: parental CHO-K1 cells, FluxOR thallium flux, at 10 µM; stronger effect = higher value. The gist of the method: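 Material: untransfected host CHO-K1 cells with FluxOR thallium dye. Timing: overnight 37 °C plating, 90 min RT dye, 20 min compound. Detection: kinetic FluxOR fluorescence, 10 s baseline, 110 s after stimulus. Read-out basis: max-minus-min fluorescence over baseline, percent of buffer-to-R-L3 span. Replicates: duplicate wells per compound, percent values averaged.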

Assay [2] concerns the target Potassium voltage-gated channel subfamily KQT member 1 (Homo sapiens) (UniProt P51787). The assay can be described thus: enhancement of KCNQ1 channel thallium flux – FluxOR thallium flux, CHO cells, duplicates, confirmation (AID 493007).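 On outcome: cells depolarized by a potassium plus thallium sulfate stimulus after compound.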 The following applies: KCNQ1 cell line, FluxOR thallium flux fluorescence, at 10 µM; stronger effect = higher value, % of reference activator effect, buffer zero. The gist of the method: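 Test system – KCNQ1-expressing CHO cell line · Incubation – FluxOR dye loading 90 min, compound exposure 20 min, room temperature · Detection – FluxOR Tl+ flux fluorescence, 10 s baseline plus 110 s recording · Controls – buffer-only wells as 0% and R-L3 activator as 100%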

Assay [3] addresses Potassium voltage-gated channel subfamily KQT member 2 (Rattus norvegicus) (UniProt O88943). As to the kind of experiment: KCNQ2 thallium flux enhancement – KCNQ2-CHO-K1 cells, selectivity assay for KCNQ1 potentiator project (AID 493009;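 active means mean duplicate potentiation above the buffer control mean plus 5 SD of buffer wells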;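 further: assay conditions were tuned for KCNQ1 rather than KCNQ2 modulators; signal is max minus min fluorescence divided by baseline after thallium stimulus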). The following applies: FluxOR thallium flux fluorescence, at 10 µM; stronger effect = higher value, scaled: buffer 0, activator control 100.
Assay [4] has as its target Potassium voltage-gated channel subfamily KQT member 1 (Homo sapiens) (UniProt P51787). As to the kind of experiment: KCNQ1 activators by electrophysiology – IonWorks patch clamp, KCNQ1-CHO cells, orthogonal assay for KCNQ1 potentiator project, confirmation (AID 493184;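 active means current rise at least 3 SD above the untreated control mean in each of two repeat wells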;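 on current potentiation: percent change of the same well's current before compound addition so 0% = no change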). Conditions: automated patch clamp current, at 10 µM; stronger effect = higher value. A digest of the protocol:
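Read-out: Percent current increase versus pre-compound level | Assay system: CHO cells carrying KCNQ1 | Measured by: Automated perforated-patch electrophysiology | Medium: External bath solution at pH 7.4 | Dosing: One dose, 10 µM final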
In general terms: In patch-clamp work, channel activity is measured electrically.

Assay [5] concerns the target Potassium voltage-gated channel subfamily E member 1 (Homo sapiens) + Potassium voltage-gated channel subfamily KQT member 1 (Homo sapiens) (UniProt P15382+P51787). The assay can be described thus: KCNQ1-E1 channel activation – thallium flux, CHO-K1 KCNQ1/E1 cells, selectivity assay for KCNQ1 potentiator project, confirmation (AID 493186;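 active means mean duplicate activation above the buffer control mean plus 5 SD of those controls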). The following applies: FluxOR thallium flux, at 10 µM; stronger effect = higher value. The gist of the method:
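Test system: CHO-K1 cells with KCNQ1/E1; dosing: one test concentration; signal: FluxOR Tl+ flux fluorescence, kinetic read; incubation: 90-min dye loading then 20-min compound exposure, both at room temperature; read-out basis: percent of R-L3 effect over buffer; replication: duplicate wells per compound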

Chain of Potassium voltage-gated channel subfamily E member 1 (Homo sapiens) + Potassium voltage-gated channel subfamily KQT member 1 (Homo sapiens) (P51787 whole entry, looked up): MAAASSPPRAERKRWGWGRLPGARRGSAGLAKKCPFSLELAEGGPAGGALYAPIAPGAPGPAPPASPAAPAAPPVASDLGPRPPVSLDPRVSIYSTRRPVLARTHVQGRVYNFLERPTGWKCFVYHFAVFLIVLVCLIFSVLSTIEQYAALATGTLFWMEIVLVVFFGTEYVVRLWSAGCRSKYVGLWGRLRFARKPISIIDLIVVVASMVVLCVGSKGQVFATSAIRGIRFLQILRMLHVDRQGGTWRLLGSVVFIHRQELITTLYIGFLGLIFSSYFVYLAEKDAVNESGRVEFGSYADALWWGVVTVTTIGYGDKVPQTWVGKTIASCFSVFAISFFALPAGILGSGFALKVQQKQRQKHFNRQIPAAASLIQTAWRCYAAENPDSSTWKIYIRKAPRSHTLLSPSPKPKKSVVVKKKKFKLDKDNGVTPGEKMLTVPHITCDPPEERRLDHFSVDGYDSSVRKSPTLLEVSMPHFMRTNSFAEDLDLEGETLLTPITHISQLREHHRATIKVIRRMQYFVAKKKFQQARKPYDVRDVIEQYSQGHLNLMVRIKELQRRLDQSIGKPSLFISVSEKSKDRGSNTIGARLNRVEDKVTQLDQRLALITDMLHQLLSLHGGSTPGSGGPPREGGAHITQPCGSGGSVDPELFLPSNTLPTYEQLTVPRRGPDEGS
Chain of Potassium voltage-gated channel subfamily KQT member 1 (Homo sapiens) (P51787 whole entry, looked up): as above
Chain of Potassium voltage-gated channel subfamily KQT member 2 (Rattus norvegicus) (O88943 whole entry, looked up): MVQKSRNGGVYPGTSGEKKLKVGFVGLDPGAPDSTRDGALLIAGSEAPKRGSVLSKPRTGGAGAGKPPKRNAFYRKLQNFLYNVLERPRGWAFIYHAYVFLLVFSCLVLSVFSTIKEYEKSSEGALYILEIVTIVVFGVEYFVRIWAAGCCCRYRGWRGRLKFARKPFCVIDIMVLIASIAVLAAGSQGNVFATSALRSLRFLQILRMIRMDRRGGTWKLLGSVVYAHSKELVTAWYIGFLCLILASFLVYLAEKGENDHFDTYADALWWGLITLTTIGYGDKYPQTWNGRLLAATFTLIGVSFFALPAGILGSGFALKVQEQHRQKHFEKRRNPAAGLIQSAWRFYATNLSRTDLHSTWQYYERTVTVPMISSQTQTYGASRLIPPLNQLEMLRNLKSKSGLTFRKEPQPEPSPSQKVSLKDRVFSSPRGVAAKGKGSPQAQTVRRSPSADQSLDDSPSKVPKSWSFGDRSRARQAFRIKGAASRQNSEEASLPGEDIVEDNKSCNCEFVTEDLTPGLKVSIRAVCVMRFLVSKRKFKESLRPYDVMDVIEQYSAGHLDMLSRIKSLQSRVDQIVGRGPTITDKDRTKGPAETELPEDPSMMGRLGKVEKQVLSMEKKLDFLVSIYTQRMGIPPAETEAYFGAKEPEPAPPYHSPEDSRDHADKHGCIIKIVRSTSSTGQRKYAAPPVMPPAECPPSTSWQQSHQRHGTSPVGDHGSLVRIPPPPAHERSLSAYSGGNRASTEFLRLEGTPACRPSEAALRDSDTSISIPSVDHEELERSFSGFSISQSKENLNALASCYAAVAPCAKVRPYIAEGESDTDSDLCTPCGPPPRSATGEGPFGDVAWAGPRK

For the molecule `COc1cc(OC)cc(-c2nnc(Nc3nc4c(F)cccc4s3)o2)c1`, the result in assay [1], in assay [2], in assay [3], in assay [4] and in assay [5] was inactive.

Turning to `CNC(=O)CSc1nc2c(c(=O)n(C)c(=O)n2C)n1Cc1ccc(C)cc1`, the outcome in assay [1], in assay [2], in assay [3], in assay [4] and in assay [5] was inactive.

Regarding `CC(c1ccccc1)c1nnc(N)s1` (stereo unspecified), the outcome in assay [1], in assay [2], in assay [3], in assay [4] and in assay [5] was inactive.

As to `Clc1ccc(C2=Nn3c(nnc3-c3n[nH]c4c3CCC4)SC2)cc1Cl`, the result in assay [1], in assay [2], in assay [3], in assay [4] and in assay [5] was inactive.

As to `CN(Cc1ccccc1)C(=S)NC(=O)c1ccccc1`, the result in assay [1], in assay [4] and in assay [5] was inactive. Besides, the figures for the potentiation in assay [2] and in assay [3] were 21.5% (active) and 157% (active), respectively.

For the molecule `CCOC(=O)CNC(=O)N1CCc2ccc(NC(=O)c3ccccc3Cl)cc2C1`, the outcome in assay [1], in assay [2], in assay [3], in assay [4] and in assay [5] was inactive.

Take `O=c1c(Cl)c(Cl)cnn1Cc1nnc(-c2ccccc2Br)o1`: the result in assay [1], in assay [2] and in assay [3] was inactive. For the same molecule, in assay [4], the current potentiation is 14.7% (active).

In the case of `COc1ccc(-c2cc3nc(C)c(CCC(=O)NC(C)CCc4ccco4)c(C)n3n2)c(OC)c1` (stereo unspecified), the outcome in assay [1], in assay [2], in assay [3] and in assay [4] was inactive.

With `COc1ccc(C(=O)NC(=S)N(Cc2ccccc2)Cc2ccccc2)cc1`, the activation in assay [1] is 385% (active). Also, the potentiation is 168% (active) in assay [2] and 436% (active) in assay [3]. In addition, the result in assay [4] was inactive.

With `OCCN1CCN(c2nc(-c3ccccc3)nc3c2oc2ccccc23)CC1`, the outcome in assay [1], in assay [2], in assay [3], in assay [4] and in assay [5] was inactive.

`COC(=O)c1sc(NC(=S)NC(=O)c2cccc(C)c2)nc1C`: the result in assay [1], in assay [2], in assay [3], in assay [4] and in assay [5] was inactive.

As for `COc1ccc(NC(=O)C(=O)NNC(=O)c2cccs2)c(OC)c1`, in assay [1], the activation was 246% (active). The values for the potentiation in assay [2] and in assay [3] were 37.5% (active) and 220% (active), respectively. Also, in assay [4], the outcome was inactive.

For `Cc1ccsc1/C=N/Nc1nc2ccccc2s1`, the result in assay [1], in assay [2], in assay [3], in assay [4] and in assay [5] was inactive.

On to `Clc1ccc(Nc2ccc(Cl)nn2)cc1`, for which the result in assay [1], in assay [2], in assay [4] and in assay [5] was inactive. Further, the potentiation in assay [3] is 147% (active).

Turning to `O=C(CNS(=O)(=O)c1ccc([N+](=O)[O-])cc1)N/N=C\c1ccc(O)cc1`, the outcome in assay [1], in assay [4] and in assay [5] was inactive. In addition, the potentiation in assay [2] was 24% (active); in assay [3], 154% (active).

In the case of `COC(=O)c1sc(NC(=S)NC(=O)c2ccccc2)nc1C`, the result in assay [1], in assay [2], in assay [3], in assay [4] and in assay [5] was inactive.

On to `CCOC(=O)c1ccc(-n2c(CN3CCOCC3)nc3ccc([N+](=O)[O-])cc3c2=O)cc1`, for which the result in assay [1], in assay [2], in assay [3], in assay [4] and in assay [5] was inactive.

With `N/C(=N\OC(=O)c1cccc2ccccc12)c1ccc(Br)cc1`, the result in assay [1], in assay [2], in assay [3], in assay [4] and in assay [5] was inactive.

Take `CCOC(=O)c1c(C)nc2sc3c(=O)n(-c4ccc(OC)cc4)cnc3c2c1-c1ccc(OC)cc1`: the result in assay [1], in assay [2], in assay [3], in assay [4] and in assay [5] was inactive.

Take `S=c1[nH]nc(-c2ccco2)n1/N=C/c1ccc(Br)s1`: the outcome in assay [1], in assay [2], in assay [3], in assay [4] and in assay [5] was inactive.

With `O=C1c2ccccc2C(=O)C12OC2c1cccc2ccccc12` (stereo unspecified), the outcome in assay [1], in assay [2], in assay [3], in assay [4] and in assay [5] was inactive.

For `CCCCCCOc1ccc(N2C(=O)CC(N3CCN(C(=O)c4ccco4)CC3)C2=O)cc1` (stereo unspecified), the outcome in assay [1], in assay [3], in assay [4] and in assay [5] was inactive. Further, in assay [2], the potentiation was 17.5% (active).

With `CCOC(=O)c1[nH]c2cc(OC)c(OC)cc2c1NC(=O)CN(C)C1CCCCC1`, the result in assay [1], in assay [3], in assay [4] and in assay [5] was inactive. In assay [2], the potentiation is 18% (active).

Consider `CCCc1cc(=O)[nH]c(SCC(=O)Nc2ccc(Br)cc2Br)n1`, for which the outcome in assay [1], in assay [2], in assay [3], in assay [4] and in assay [5] was inactive.

Take `O=C(COc1ccccc1)NC(=S)Nc1ccc(Br)cn1`: the result in assay [1] and in assay [4] was inactive. The results for the potentiation in assay [2] and in assay [3] were 41.5% (active) and 206% (active), respectively. The activation in assay [5] was 20.3% (active).

For `Cc1ccc(O)c(NC(=S)NC(=O)COc2ccc(Br)cc2)c1`, the result in assay [1], in assay [2], in assay [3], in assay [4] and in assay [5] was inactive.

`c1ccc(CNc2nc3ccccc3[nH]2)cc1`: the outcome in assay [1], in assay [2], in assay [3], in assay [4] and in assay [5] was inactive.
